Entries after “also recorded” stand apart in the source; their conditions may differ. Read-outs that look alike come from different tables or passages of the source. Where only a bound is given, the exact number is not on record here.

The text below walks through data of article PMC10688270 (Neurochemical research, 2019).

The target in assay [1] is T1, SXc− (Homo sapiens, UniProt Q9UPY5).
T1 sequence (Q9UPY5 1-501): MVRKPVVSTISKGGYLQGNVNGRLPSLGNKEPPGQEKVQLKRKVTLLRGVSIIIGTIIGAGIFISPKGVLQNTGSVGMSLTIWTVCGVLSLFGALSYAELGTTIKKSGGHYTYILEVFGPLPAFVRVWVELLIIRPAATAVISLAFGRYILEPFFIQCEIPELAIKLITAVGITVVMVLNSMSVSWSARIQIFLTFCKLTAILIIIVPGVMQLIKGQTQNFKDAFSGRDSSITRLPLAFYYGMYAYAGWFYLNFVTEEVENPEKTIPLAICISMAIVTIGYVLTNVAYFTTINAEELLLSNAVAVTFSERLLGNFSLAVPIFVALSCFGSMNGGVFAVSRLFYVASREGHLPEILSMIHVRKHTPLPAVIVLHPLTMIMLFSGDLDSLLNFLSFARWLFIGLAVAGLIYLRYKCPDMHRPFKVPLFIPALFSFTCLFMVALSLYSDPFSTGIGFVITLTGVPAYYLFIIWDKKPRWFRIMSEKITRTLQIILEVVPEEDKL
T1 sequence (P08195 1-529 partner): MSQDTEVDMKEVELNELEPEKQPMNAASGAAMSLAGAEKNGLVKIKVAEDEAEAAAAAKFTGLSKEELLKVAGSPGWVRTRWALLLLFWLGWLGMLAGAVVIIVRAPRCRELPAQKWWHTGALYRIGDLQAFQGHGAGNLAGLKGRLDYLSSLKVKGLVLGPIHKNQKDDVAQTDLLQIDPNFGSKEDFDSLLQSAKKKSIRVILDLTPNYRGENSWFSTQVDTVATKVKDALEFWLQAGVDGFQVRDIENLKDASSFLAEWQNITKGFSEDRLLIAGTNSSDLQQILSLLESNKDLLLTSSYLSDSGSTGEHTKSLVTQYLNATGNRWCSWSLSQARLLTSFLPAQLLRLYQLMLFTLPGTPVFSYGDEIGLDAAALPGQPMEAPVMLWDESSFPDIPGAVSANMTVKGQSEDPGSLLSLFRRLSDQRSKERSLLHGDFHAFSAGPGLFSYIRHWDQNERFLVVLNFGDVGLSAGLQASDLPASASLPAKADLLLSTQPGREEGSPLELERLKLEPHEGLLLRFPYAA
The assay is described as follows: Inhibition of SXc−-mediated uptake of 3H-L-Glu into SNB19 cells. It is filed as cell-based. Conditions: for fold less effective than SAS: comparison of inhibition of SXc− with SAS. The procedure, abridged: (§1)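 Human SNB19 glioma cells were grown in DMEM/F-12 (pH 7.4) with 10% fetal calf serum at 37°C and 5% CO2. They were seeded at 3×10^4 cells/well and used after 3 days at 80–90% confluence. Cells were pre-incubated 5 min at 30°C in Na+-free (choline-Cl) HEPES-buffered Hank's salt solution, pH 7.4. Test compound was added simultaneously with 3H-L-Glu for 5 min at 30°C. Uptake was read by scintillation counting, normalised to BCA protein, and corrected by subtracting 4°C accumulation. Duplicate wells per experiment; n ≥ 3 experiments.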

The target in assay [2] is T1, SXc−. Nature of the assay: Kinetic analysis. It is filed as cell-based. Conditions: for Inhibitory Mechanism: V vs [S] and Lineweaver-Burk plots, SNB19 cells. A digest of the protocol:
as §1

Assay [3] relates to SXc−. Particulars: previous work; cited from earlier work.
The mark [4] stands for this setting: read-out: IC50 for the inhibition of SXc−-mediated uptake of 3H-L-Glu into SNB19 cells, Mean ± SEM (n ≥ 3), single concentration of L-Glu (100 μM), Na+-free buffer, 5 min, 30°C.

On to `O=S(=O)(O)c1cc2cc(S(=O)(=O)O)c(O)cc2cc1O` [3,6-dihydroxy-2,7-naphthylene-disulfonate], for which the half-inhibitory concentration (IC50) (usually the midpoint of a concentration-inhibition curve) at SXc− [1] (setting [4]) was > 500 µM. For Chrome Yellow, the “fold less effective than SAS” value on SXc− [1] is “about 5 fold”. The half-inhibitory concentration (IC50) at SXc− [1] (setting [4]) stood at 27 ± 4 µM. On to `O=S(=O)(O)c1cc(O)c2c(O)c(/N=N/c3cccc4ccccc34)c(S(=O)(=O)O)cc2c1` [Pontacyl Violet 6R], for which the IC50 against SXc− [1] is > 250 µM.

As to `Nc1ccc(N=Nc2ccc(-c3ccc(N=Nc4ccc(N)c5ccc(S(=O)(=O)O)cc45)cc3)cc2)c2cc(S(=O)(=O)O)ccc12` [AANS #6], the “Inhibitory Mechanism” value at SXc− [2] is “Noncompetitive (Mixed)”; at SXc− [2] (listed as #6) it was “mixed inhibition”. For `Nc1cc(S(=O)(=O)O)cc2cc(S(=O)(=O)O)c(N=Nc3cc([N+](=O)[O-])cc(Cl)c3O)c(O)c12` [Gallion], the IC50 at SXc− [1] (setting [4]) was 155 ± 11 µM. `Nc1cc(S(=O)(=O)O)cc2cc(S(=O)(=O)O)cc(O)c12` [4-Amino-5-OH-2,7-naphthylene-disulfonate]: the “inhibitory activity at SXc− (in words)” value against SXc− [1] (3H-L-Glu uptake into SNB19 cells) is “inactive”. Besides, at SXc− [1] (setting [4]), the half-inhibitory concentration (IC50) was > 500 µM.

As to `Nc1c(N=Nc2ccc([N+](=O)[O-])cc2)c(S(=O)(=O)[O-])cc2cc(S(=O)(=O)[O-])c(N=Nc3ccccc3)c(O)c12.[Na+].[Na+]` [Acid Black 1], the results for the “Inhibitory Mechanism” value on SXc− [2] and on SXc− [2] (listed as Acid Black) were “Competitive” and “competitive mechanism; also recorded: competitive inhibition”, respectively. In the case of `O=C(O)c1cc(N=Nc2cccc([N+](=O)[O-])c2)ccc1[O-].[Na+]` [Alizarin Yellow GG], the “fold less effective than SAS” value on SXc− [1] is reported as “about 5 fold”. Also, the IC50 at SXc− [1] (setting [4]) is 30 ± 7 µM. `O=C(O)c1cc(N=Nc2ccc([N+](=O)[O-])cc2)ccc1O` [Mordant Orange 1]: the IC50 at SXc− [1] (setting [4]) is 38 ± 3 µM. For `O=[N+]([O-])c1ccc(N=Nc2c(S(=O)(=O)O)cc3cc(S(=O)(=O)O)cc(O)c3c2O)cc1` [Chromotrope 2B], on SXc− [1] (setting [4]), the IC50 was 130 ± 23 µM. Consider `Nc1c(/N=N/c2ccc(-c3ccc(/N=N/c4cc(S(=O)(=O)O)c5ccccc5c4N)cc3)cc2)cc(S(=O)(=O)O)c2ccccc12` [Congo Red], for which the “block of glutamate uptake by SXc− (in words)” value with SXc− [3] is “relatively poor blocker”. Take `O=S(=O)(O)c1cc(O)c2c(O)c(N=Nc3ccccc3)c(S(=O)(=O)O)cc2c1` [Chromotrope 2R]: the IC50 at SXc− [1] (setting [4]) was determined as 21 ± 5 µM. On to `CC(=O)Nc1cc(S(=O)(=O)O)cc2cc(S(=O)(=O)O)c(N=Nc3ccccc3)c(O)c12` [Acid Red 1], for which, at SXc− [1] (setting [4]), the IC50 came to 191 ± 8 µM. With `O=C(O)c1cc(/N=N/c2ccc(S(=O)(=O)Nc3ccccn3)cc2)ccc1O` [Sulfasalazine], at SXc− [2], affinity was put at a Ki of 10.4 ± 1.3 µM and the “Inhibitory Mechanism” value is listed as “Competitive”. Moreover, the “Inhibitory Mechanism” value at SXc− [2] (listed as SAS) is “competitive inhibition”. `COc1ccccc1N=Nc1c(S(=O)(=O)O)cc2cc(S(=O)(=O)O)cc(NC(C)=O)c2c1O` [Pontacyl Carmine 2B]: the 50% inhibitory concentration (IC50) on SXc− [1] (setting [4]) is > 250 µM.
